Experimental data from ChEMBL document CHEMBL1133943, “N-hydroxyl derivatives of guanidine based drugs as enzymatic NO donors” (Bioorg Med Chem Lett, 2001).

Columns and labels:
Type in all cases: functional
[1] = target: Nitric oxide synthase 1 (Rattus norvegicus) (UniProt P29476); assay: NO releasing ability of compound measured through formation of nitrite using nNOS (nitric oxide synthases)
How it was run: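 Purified nNOS (0.5 unit) incubated with 1 mM substrate in 50 mM HEPES pH 7.4, 500 µL final volume. Mix held 100 µM NADPH, 4 µM FAD, 4 µM FMN, 6 µM BH4, 400 µM DTT, SOD, catalase, 1 mM CaCl2 and 10 µg/mL CaM; shaken at 37 °C. Ethanol quench, then Griess nitrite read at 548 nm against NaNO2 calibration without enzyme. L-arginine as control.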

[2] = target: Nitric oxide synthase, inducible (Homo sapiens) (UniProt P35228); assay: NO releasing ability of compound measured through formation of nitrite using iNOS (nitric oxide synthases)
Sequence of Nitric oxide synthase, inducible (Homo sapiens) (P35228 whole entry): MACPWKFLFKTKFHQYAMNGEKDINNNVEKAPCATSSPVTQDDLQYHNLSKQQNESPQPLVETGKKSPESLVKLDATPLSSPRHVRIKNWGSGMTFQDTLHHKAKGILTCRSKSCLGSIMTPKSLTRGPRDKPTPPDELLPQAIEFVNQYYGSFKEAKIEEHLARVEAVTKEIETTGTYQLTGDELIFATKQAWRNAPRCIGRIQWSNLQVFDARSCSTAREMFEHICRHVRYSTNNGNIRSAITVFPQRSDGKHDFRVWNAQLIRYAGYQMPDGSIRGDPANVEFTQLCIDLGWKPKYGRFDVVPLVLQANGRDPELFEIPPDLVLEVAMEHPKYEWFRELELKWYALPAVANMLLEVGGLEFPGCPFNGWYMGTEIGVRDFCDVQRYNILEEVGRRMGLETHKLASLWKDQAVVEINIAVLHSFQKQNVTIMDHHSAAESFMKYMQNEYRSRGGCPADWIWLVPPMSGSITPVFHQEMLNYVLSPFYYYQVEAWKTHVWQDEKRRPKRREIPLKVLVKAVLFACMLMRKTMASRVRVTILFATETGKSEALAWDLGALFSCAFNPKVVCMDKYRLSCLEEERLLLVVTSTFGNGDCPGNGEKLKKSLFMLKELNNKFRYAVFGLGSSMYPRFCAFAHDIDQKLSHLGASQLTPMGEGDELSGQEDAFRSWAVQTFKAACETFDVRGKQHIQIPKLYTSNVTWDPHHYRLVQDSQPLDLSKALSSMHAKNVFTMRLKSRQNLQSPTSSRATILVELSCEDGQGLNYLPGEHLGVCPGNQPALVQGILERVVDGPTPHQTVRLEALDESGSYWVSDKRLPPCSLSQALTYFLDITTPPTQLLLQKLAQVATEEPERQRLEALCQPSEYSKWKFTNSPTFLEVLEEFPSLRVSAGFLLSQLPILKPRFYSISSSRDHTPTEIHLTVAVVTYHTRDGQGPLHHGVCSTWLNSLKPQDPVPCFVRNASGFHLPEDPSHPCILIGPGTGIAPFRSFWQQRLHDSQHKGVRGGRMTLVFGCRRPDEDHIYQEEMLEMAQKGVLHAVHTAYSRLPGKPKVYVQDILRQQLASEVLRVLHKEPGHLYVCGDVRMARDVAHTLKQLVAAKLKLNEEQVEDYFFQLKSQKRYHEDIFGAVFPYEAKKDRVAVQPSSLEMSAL
How it was run: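 Purified iNOS (0.5 unit) incubated with 1 mM substrate in 50 mM HEPES pH 7.4 with 100 µM NADPH, 4 µM FAD, 4 µM FMN, 6 µM BH4, 400 µM DTT, SOD, catalase and 1 mM magnesium acetate; shaken at 37 °C. Quenched with ethanol for ≥1 h at room temperature, then Griess reagent; A548 converted via NaNO2 calibration in enzyme-free mixtures.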

[3] = target: Nitric oxide synthase 1 (Homo sapiens) (UniProt P29475); assay: NO releasing ability of compound measured through formation of nitrite using neuronal nitric oxide synthase
Sequence of Nitric oxide synthase 1 (Homo sapiens) (P29475 whole entry): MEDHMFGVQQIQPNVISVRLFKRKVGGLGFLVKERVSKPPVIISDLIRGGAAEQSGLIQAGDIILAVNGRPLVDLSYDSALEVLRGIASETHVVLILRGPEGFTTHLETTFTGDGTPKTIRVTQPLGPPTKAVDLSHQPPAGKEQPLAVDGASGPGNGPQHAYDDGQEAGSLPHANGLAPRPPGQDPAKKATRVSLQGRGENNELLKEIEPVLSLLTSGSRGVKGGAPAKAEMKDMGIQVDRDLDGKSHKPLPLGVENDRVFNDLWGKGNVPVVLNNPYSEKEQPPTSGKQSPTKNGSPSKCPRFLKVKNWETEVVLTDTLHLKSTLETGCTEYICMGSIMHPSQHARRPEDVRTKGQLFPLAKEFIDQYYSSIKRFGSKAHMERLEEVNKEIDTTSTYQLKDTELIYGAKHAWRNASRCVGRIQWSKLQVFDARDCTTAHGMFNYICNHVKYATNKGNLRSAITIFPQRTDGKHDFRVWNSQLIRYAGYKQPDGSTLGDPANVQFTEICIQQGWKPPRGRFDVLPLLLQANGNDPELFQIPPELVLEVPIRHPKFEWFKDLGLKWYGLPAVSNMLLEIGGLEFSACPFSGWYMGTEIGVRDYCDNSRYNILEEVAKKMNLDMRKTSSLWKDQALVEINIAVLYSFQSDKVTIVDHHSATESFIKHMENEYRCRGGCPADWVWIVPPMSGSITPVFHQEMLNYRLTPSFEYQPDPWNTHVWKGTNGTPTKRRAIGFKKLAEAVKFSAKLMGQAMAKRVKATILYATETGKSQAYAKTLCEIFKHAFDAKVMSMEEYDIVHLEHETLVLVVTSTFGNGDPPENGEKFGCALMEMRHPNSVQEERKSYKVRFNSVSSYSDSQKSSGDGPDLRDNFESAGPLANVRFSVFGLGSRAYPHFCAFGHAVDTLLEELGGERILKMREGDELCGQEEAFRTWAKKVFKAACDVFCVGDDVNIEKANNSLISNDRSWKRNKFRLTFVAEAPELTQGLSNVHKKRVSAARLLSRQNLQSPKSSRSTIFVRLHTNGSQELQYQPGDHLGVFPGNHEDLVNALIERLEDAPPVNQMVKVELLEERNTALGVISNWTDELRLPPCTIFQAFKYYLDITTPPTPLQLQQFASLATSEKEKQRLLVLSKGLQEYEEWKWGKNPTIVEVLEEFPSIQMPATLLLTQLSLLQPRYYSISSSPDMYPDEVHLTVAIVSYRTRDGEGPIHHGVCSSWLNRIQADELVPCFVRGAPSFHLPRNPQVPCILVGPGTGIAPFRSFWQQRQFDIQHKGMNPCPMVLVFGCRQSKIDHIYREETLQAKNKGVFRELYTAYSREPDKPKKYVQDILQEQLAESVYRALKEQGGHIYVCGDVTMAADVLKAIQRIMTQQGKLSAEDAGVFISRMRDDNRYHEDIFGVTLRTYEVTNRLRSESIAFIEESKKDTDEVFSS
How it was run: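 Incubation with nNOS (0.5 unit) in 50 mM HEPES pH 7.4 at 37 °C, shaken. Mixture: 1 mM substrate, 100 µM NADPH, 4 µM FAD, 4 µM FMN, 6 µM BH4, 400 µM DTT, 100 units SOD, 50 units catalase, 1 mM CaCl2, 10 µg/mL calmodulin. Quenched with ethanol, ≥1 h at room temperature, then Griess reagent, A548. Nitrite is quantified against NaNO2 standards made in enzyme-free mixtures. L-arginine is the reference substrate.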

[4] = Effect of incubation conditions on the formation of NO2 from the oxidation of compound in the presence of BH4
How it was run: (§1)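 Base NOS reaction varied by component: 1 mM substrate, 50 mM HEPES pH 7.4, 100 µM NADPH, 4 µM FAD, 4 µM FMN, 6 µM BH4, 400 µM DTT, SOD, catalase, 0.5 unit NOS, shaken at 37 °C for the indicated time. Nitrite determined by Griess reaction after ethanol quench, absorbance 548 nm, with NaNO2 calibration curves lacking enzyme.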

[5] = Effect of incubation conditions on the formation of NO2 from the oxidation of compound in the presence of nNOS; how it was run: as §1
[6] = Effect of incubation conditions on the formation of NO2 from the oxidation of compound in the presence of complete system; how it was run: as §1
[7] = Effect of incubation conditions on the formation of NO2 from the oxidation of compound in the presence of NADPH; how it was run: as §1
[8] = Effect of incubation conditions on the formation of NO2 from the oxidation of compound in the presence of NO2-L-Arg; how it was run: as §1

Sequence of Nitric oxide synthase 1 (Rattus norvegicus) (P29476 whole entry): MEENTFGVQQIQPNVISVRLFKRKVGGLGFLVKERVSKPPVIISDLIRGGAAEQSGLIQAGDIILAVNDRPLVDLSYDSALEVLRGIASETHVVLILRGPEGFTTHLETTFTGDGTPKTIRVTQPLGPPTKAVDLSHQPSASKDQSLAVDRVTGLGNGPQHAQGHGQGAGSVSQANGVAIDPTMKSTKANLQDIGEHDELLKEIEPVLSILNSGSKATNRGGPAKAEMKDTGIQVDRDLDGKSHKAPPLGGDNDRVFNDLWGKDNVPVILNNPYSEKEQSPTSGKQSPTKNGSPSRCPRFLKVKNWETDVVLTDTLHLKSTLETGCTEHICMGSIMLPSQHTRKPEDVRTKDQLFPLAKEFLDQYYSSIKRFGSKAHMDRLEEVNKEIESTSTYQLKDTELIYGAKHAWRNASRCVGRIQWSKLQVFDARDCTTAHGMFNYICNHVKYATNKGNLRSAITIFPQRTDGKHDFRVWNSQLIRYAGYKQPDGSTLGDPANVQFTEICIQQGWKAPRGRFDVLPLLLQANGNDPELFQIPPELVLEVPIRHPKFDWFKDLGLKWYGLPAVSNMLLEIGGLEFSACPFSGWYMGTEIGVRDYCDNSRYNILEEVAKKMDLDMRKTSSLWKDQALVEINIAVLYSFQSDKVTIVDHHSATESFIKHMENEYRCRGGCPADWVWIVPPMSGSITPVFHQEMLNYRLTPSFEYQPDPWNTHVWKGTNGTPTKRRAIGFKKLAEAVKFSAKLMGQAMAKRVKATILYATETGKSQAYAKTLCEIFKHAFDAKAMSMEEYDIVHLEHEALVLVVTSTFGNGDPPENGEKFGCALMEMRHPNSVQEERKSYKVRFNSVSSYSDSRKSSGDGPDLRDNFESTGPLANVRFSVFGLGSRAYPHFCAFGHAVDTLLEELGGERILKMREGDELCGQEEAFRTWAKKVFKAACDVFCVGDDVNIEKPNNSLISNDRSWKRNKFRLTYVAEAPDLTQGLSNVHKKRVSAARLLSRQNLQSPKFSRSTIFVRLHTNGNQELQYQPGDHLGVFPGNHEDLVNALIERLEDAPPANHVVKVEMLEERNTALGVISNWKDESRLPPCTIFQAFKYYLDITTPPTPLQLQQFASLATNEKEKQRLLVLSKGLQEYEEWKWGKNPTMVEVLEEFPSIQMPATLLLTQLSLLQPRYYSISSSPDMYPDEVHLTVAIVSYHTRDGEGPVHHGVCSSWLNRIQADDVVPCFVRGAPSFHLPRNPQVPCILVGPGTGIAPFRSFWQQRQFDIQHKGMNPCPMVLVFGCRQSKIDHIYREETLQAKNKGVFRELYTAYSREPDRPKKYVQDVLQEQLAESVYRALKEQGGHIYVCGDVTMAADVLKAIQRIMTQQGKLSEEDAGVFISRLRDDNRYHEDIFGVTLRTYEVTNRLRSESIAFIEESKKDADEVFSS

Structure (SMILES)	Activity [1]	Activity [2]	further results
N=C(N)NCC1COc2ccccc2O1 (stereo not drawn)	< 0.1 µM	< 0.1 µM	
N/C(=N\O)NCCN1CCCCCCC1	0.3 µM	0.2 µM	
N/C(=N/CC1COc2ccccc2O1)NO (stereo not drawn)	0.8 µM	0.9 µM	
N=C(N)NCCC[C@H](N)C(=O)O			Activity [3]: 14.5 µM
N=C(N)NCC1COC2(CCCCC2)O1 (stereo not drawn)	< 0.1 µM	< 0.1 µM	
N=C(N)NCCN1CCCCCCC1	< 0.1 µM	< 0.1 µM	
N/C(=N/CC1COC2(CCCCC2)O1)NO (stereo not drawn)	1.2 µM	1.6 µM	residual activity [4]: 30%; residual activity [5]: < 2%; residual activity [6]: 100%; residual activity [7]: 18%; residual activity [8]: 50%
